Measured values taken from ChEMBL document CHEMBL1133587, “Synthesis, biological activity, and molecular modeling of ribose-modified deoxyadenosine bisphosphate analogues as P2Y(1) receptor ligands” (J Med Chem, 2000).
The source made the active and inactive calls. No cut-off for these calls is given here.

How the values were obtained:
Format in all cases: functional
P2Y purinoceptor 1 [1] = biological target: T1, P2Y purinoceptor 1 (Meleagris gallopavo, UniProt P49652); assay: (§1) Inhibition of 30 nM 2-MeSADP stimulation of 2PY1-mediated phospholipase C (PLC) activity in Turkey erythrocyte ghosts
Outline: (§2)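 [3H]inositol-labelled turkey erythrocyte ghosts incubated 5 min at 30 °C, pH 7.0, with 1 µM GTPγS. Graded analogue was combined with 30 nM 2-MeSADP. Total [3H]inositol phosphates separated by anion-exchange chromatography. Maximal inhibition is 100 minus residual stimulation at the highest concentration. At least three membrane preparations, duplicate or triplicate assays.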

[2] = biological target: P2Y purinoceptor 1 (Meleagris gallopavo) (UniProt P49652); assay: as §1
Outline: as §2, with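 “chromatography. IC50 is 50% inhibition of the 2-MeSADP response.” for “chromatography.”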

P2Y purinoceptor 1 [3] = biological target: T1, P2Y purinoceptor 1; assay: Inhibition of 30 nM 2-MeSADP stimulation of 2PY1-mediated phospholipase C (PLC) activity in Turkey erythrocyte ghosts; small decrease
Outline: as §2, with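 “chromatography. IC50 is 50% inhibition of the 2-MeSADP response.” for “chromatography.”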

P2Y purinoceptor 1 [4] = biological target: T1, P2Y purinoceptor 1; assay: (§3) In vitro stimulation of 2PY1 purinoceptor mediated phospholipase C (PLC) activity in Turkey Erythrocyte Ghosts
Outline: (§4)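 Turkey erythrocytes labelled 18-24 h at 37 °C with 2-[3H]myo-inositol in inositol-free DMEM. Ghosts prepared by hypotonic lysis (about 175 µg protein). Incubated 5 min at 30 °C in Hepes pH 7.0 buffer with 1 µM GTPγS and graded nucleotide. Total [3H]inositol phosphates measured by anion-exchange chromatography. EC50 from four-parameter logistic fit. Efficacy given relative to maximal 2-MeSADP. At least three experiments, duplicate or triplicate.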

[5] = biological target: P2Y purinoceptor 1 (Meleagris gallopavo) (UniProt P49652); assay: as §3; outline: as §4
[6] = biological target: P2Y purinoceptor 1 (Meleagris gallopavo) (UniProt P49652); assay: Inhibition of 30 nM 2-MeSADP stimulation of 2PY1-mediated phospholipase C (PLC) activity in Turkey erythrocyte ghosts; NE=not effective
Outline: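 Turkey erythrocytes were labelled with 2-[3H]myo-inositol in inositol-free DMEM for 18-24 h at 37 °C, then lysed hypotonically to make ghosts. Ghosts (about 175 µg protein) were incubated 5 min at 30 °C in KCl/Hepes medium at pH 7.0 with 1 µM GTPγS, 30 nM 2-MeSADP and the test nucleotide. Total [3H]inositol phosphates were measured by anion exchange. IC50 came from logistic fits, with at least three experiments.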

T1 sequence (P49652 whole entry): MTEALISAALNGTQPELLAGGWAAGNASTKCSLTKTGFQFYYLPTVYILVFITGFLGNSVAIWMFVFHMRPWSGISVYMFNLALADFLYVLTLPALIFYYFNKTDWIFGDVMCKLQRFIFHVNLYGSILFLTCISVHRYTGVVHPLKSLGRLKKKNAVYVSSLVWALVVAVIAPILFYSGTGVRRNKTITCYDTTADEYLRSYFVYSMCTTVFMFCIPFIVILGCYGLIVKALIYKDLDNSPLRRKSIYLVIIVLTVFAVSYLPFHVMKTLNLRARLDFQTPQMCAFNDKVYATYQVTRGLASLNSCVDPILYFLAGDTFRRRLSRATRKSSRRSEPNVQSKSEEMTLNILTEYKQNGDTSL
Chain of P2Y purinoceptor 1 (Meleagris gallopavo) (P49652 whole entry): as above

Row | SMILES | IC50 (P2Y purinoceptor 1 [1]) [nM] | Max inhibition [2] [%] | IC50 (P2Y purinoceptor 1 [3]) | EC50 (P2Y purinoceptor 1 [4]) [nM] | Max increase [5] [%] | Max inhibition [6]
1 | CNc1nc(Cl)nc2c1ncn2[C@@H]1C[C@H](OP(=O)(O)O)C1COP(=O)(O)O (stereo not given in full) | 805 | 100 | – | – | – | –
2 | Nc1ncnc2c1ncn2C1CN(CCP(=O)(O)O)CC(COP(=O)(O)OP(=O)(O)OP(=O)(O)O)O1 (stereo not given) | – | – | Partially active | – | – | –
3 | Nc1ncnc2c1ncn2C1CN(CCP(=O)(O)O)CC(COP(=O)(O)O)O1 (stereo not given) | – | 37 | Partially active | – | – | –
4 | Nc1ncnc2c1ncn2C12CC(OP(=O)(O)O)C(COP(=O)(O)O)C1C2 (stereo not given) | 40000 | 42 | – | 18900 | 50 | –
5 | Nc1ncnc2c1ncn2[C@@H]1CO[C@H](COP(=O)(O)O)[C@@H](OP(=O)(O)O)C1 | – | – | – | – | 100 | inactive
6 | C[C@H]1O[C@@H](n2cnc3c(N)ncnc32)[C@H](OP(=O)(O)O)[C@@H]1OP(=O)(O)O | – | 47 | Partially active | – | – | –
7 | CNc1ncnc2c1ncn2C1CC(OP(=O)(O)O)C2(COP(=O)(O)O)CC12 (stereo not given) | 157 | 100 | – | – | – | –
8 | Nc1ncnc2c1ncn2C1CN(CCP(=O)(O)O)CC(COP(=O)(O)OP(=O)(O)O)O1 (stereo not given) | – | – | – | – | 11 | inactive
9 | Nc1ncnc2c1ncn2[C@@H]1C[C@H](COP(=O)(O)O)[C@H](OP(=O)(O)O)C1 | 2530 | 73 | – | 7210 | 27 | –
10 | CNc1nc(Cl)nc2c1ncn2C1COC(COP(=O)(O)O)C(OP(=O)(O)O)C1 (stereo not given) | 566 | 100 | – | – | – | –
11 | CNc1nc(SC)nc2c1ncn2[C@H]1C[C@H](OP(=O)(O)O)[C@@H](COP(=O)(O)O)O1 | – | 94 | – | – | 6 | –
12 | CNc1nc(Cl)nc2c1ncn2[C@H]1C[C@@H](OP(=O)(O)O)[C@]2(COP(=O)(O)O)C[C@H]12 | 51.6 | 100 | – | – | – | –
13 | CNc1nc(N)nc2c1ncn2[C@@H]1C[C@H](COP(=O)(O)O)[C@H](OP(=O)(O)O)C1 | 5420 | 74 | – | 6510 | 26 | –
14 | CNc1nc(Cl)nc2c1ncn2[C@H]1C[C@H](OP(=O)(O)O)[C@@H](COP(=O)(O)O)O1 | – | 95 | – | – | – | –
15 | CNc1nc(N)nc2c1ncn2[C@H]1C[C@H](OP(=O)(O)O)[C@@H](COP(=O)(O)O)O1 | – | 96 | – | – | 4 | –
16 | CNc1ncnc2c1ncn2[C@@H]1C[C@H](COP(=O)(O)O)[C@H](OP(=O)(O)O)C1 | 148 | 100 | – | – | – | –
17 | CNc1ncnc2c1ncn2C1COC(COP(=O)(O)O)C(OP(=O)(O)O)C1 (stereo not given) | 1640 | 100 | – | – | – | –
18 | CNc1ncnc2c1ncn2C1COC(COP(=O)(O)OP(=O)(O)OP(=O)(O)O)C(O)C1 (stereo not given) | 2370 | 82 | – | 9350 | 18 | –
19 | Nc1ncnc2c1ncn2C1CC(OP(=O)(O)O)C2(COP(=O)(O)O)CC12 (stereo not given) | – | – | – | 155 | 92 | inactive
